Laboratory results as given in article PMC7227796 (ACS chemical neuroscience, 2020).

Experiments:
[1] = target: GluN1/GluN2A NMDA receptor (Rattus norvegicus, UniProt P35439+Q00959); test: Two-electrode voltage-clamp recordings, Xenopus oocytes expressing GluN1/GluN2A; type: cell-based
Outline: (§1)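 Xenopus oocytes were injected with rat GluN1-1a and GluN2A, 2B, 2C or 2D cRNA at a 1:2 ratio. Two-electrode voltage clamp was run 2–6 days later at room temperature and −40 mV. Bath was 90 NaCl, 1 KCl, 10 HEPES, 0.5 BaCl2, 0.01 EDTA (mM), pH 7.4. Currents were evoked by 1 μM glutamate plus 100 μM glycine, with test compound gravity-perfused. Hill fits gave IC50 per oocyte (5–6 oocytes). Ki was derived by Cheng-Prusoff using earlier glutamate EC50 values.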

[2] = target: GluN1/GluN2B NMDA receptor (Rattus norvegicus, UniProt P35439+Q00960); test: Two-electrode voltage-clamp recordings, Xenopus oocytes expressing GluN1/GluN2B; type: cell-based
Outline: as §1

[3] = target: GluN1/GluN2C NMDA receptor (Rattus norvegicus, UniProt P35439+Q00961); test: Two-electrode voltage-clamp recordings, Xenopus oocytes expressing GluN1/GluN2C; type: cell-based
Outline: as §1

[4] = target: GluN1/GluN2D NMDA receptor (Rattus norvegicus, UniProt P35439+Q62645); test: Two-electrode voltage-clamp recordings, Xenopus oocytes expressing GluN1/GluN2D; type: cell-based
Outline: as §1

native KA receptors = settings: rat synaptosomes, [3H]KA; earlier work, ref [36],[38],[39]; cited from earlier work

Chain of GluN1/GluN2C NMDA receptor (Q00961 20-1237, other chains not shown): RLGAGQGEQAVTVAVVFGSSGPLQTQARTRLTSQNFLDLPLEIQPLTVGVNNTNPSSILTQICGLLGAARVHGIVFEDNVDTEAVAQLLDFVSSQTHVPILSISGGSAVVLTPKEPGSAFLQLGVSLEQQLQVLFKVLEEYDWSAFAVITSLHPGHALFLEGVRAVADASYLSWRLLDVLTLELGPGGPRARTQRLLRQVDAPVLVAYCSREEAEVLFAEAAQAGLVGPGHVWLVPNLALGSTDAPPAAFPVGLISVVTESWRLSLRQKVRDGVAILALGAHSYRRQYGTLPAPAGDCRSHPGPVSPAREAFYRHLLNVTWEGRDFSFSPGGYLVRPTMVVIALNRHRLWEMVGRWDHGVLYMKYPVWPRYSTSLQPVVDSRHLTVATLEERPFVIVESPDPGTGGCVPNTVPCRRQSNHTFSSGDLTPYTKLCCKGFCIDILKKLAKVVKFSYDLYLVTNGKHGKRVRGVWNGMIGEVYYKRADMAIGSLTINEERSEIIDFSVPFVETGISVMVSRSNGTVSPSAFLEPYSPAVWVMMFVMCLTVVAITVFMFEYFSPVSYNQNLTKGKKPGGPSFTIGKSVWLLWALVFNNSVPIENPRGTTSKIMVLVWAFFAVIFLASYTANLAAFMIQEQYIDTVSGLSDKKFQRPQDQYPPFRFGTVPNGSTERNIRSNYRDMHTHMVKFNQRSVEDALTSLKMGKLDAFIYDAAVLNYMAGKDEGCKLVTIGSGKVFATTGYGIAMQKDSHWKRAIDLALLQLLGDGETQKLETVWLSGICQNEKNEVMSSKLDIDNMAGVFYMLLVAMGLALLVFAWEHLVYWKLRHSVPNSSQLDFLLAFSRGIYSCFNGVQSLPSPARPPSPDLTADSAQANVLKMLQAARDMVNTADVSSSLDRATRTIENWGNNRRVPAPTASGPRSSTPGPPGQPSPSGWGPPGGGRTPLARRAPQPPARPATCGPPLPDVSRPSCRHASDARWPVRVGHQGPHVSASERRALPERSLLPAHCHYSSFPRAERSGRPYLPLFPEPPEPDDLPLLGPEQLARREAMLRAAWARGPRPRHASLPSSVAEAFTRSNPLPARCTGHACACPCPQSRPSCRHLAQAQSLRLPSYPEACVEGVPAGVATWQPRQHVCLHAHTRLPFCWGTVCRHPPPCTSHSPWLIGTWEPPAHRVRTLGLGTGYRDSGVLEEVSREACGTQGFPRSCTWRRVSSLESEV
Chain of GluN1/GluN2D NMDA receptor (Q62645 28-1323, other chains not shown): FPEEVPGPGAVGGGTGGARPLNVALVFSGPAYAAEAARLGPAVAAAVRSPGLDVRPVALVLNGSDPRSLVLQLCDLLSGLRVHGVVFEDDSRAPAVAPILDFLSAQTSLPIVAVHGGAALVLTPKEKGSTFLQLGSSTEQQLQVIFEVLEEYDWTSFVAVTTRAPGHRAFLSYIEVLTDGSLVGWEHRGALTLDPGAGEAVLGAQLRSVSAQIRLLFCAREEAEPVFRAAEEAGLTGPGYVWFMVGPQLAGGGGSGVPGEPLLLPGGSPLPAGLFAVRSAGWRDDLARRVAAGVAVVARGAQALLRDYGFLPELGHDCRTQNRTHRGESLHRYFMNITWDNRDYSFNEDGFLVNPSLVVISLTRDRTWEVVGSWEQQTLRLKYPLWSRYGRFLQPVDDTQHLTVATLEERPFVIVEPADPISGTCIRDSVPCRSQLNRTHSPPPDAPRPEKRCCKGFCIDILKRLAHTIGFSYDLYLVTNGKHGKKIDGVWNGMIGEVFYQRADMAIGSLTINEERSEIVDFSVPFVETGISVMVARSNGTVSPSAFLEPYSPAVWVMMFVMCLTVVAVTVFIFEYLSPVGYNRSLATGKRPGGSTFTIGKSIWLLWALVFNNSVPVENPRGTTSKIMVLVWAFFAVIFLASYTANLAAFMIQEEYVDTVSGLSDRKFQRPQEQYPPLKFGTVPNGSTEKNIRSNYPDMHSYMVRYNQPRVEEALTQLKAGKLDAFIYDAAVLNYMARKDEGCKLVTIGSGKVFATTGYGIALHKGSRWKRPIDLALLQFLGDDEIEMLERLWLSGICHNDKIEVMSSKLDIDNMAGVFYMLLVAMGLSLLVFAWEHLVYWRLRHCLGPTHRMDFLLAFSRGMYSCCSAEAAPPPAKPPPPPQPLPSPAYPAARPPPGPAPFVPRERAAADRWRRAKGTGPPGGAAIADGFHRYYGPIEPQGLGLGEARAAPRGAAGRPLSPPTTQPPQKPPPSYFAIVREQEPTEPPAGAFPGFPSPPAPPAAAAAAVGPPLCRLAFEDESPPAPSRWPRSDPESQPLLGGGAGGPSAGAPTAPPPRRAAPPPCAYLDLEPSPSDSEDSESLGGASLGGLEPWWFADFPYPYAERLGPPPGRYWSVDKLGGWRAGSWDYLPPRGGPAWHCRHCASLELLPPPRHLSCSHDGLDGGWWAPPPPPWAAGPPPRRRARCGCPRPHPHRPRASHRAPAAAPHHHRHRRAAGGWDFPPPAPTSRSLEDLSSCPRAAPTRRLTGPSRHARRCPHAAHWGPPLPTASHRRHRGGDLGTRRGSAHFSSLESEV
Chain of GluN1/GluN2B NMDA receptor (Q00960 27-1482, other chains not shown): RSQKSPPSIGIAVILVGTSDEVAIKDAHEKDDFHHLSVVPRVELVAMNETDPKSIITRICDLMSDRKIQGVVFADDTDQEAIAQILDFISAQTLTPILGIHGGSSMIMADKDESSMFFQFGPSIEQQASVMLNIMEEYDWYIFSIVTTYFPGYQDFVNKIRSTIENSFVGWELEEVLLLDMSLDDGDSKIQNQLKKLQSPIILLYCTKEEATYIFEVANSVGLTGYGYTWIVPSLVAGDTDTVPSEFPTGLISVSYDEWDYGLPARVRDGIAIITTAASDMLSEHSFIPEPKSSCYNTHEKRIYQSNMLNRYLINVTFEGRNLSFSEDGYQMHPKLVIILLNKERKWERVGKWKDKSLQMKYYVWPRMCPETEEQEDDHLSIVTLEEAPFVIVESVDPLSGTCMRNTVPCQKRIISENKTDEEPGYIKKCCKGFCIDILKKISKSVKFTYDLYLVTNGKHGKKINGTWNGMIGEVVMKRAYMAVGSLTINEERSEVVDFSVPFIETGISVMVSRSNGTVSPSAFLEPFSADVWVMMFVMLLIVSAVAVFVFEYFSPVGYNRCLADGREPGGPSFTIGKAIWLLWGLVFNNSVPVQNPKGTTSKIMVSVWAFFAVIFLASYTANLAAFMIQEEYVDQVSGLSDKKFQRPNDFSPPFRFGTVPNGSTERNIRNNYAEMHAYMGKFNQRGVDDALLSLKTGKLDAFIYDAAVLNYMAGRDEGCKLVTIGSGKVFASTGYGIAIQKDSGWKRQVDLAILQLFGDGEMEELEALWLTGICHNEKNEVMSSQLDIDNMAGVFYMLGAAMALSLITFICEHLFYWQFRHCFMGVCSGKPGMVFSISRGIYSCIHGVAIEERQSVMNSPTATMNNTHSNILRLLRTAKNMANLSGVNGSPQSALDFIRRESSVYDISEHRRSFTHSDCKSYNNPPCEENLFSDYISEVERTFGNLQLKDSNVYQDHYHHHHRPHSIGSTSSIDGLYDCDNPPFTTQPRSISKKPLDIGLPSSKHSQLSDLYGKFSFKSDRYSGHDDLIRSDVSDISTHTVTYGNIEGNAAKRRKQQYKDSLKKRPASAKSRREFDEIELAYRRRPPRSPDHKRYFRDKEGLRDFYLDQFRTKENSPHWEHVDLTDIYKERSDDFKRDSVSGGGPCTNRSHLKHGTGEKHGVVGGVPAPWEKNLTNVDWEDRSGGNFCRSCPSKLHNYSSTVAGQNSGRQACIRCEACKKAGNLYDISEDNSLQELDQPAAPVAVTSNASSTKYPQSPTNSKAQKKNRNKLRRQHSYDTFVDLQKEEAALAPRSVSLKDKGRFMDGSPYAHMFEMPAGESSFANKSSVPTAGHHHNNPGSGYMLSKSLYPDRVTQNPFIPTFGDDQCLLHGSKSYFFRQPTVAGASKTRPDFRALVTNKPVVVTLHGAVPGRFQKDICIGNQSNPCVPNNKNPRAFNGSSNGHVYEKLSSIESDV

SMILES	IC50 [1] [µM]	IC50 [2] [µM]	IC50 [3] [µM]	IC50 [4] [µM]	KA (IC50), native iGluRs (native KA receptors) [µM]
Cl.O=C(O)c1cccc([C@H]2CCN[C@@H]2C(=O)O)c1 [4a, (2S,3R)-3-(3-Carboxyphenyl)pyrrolidine-2-carboxylic acid hydrochloride]	11.8 ± 0.23	34.5 ± 0.97	91.2 ± 2.6	> 100	22
Cl.O=C(O)c1cc([C@H]2CCN[C@@H]2C(=O)O)ccc1Br [4f, (2S,3R)-3-(4-Bromo-3-carboxyphenyl)pyrrolidine-2-carboxylic acid hydrochloride]	–	–	–	–	>100
